Data taken from ChEMBL document CHEMBL4007382 (Eur J Med Chem, 2017).
pIC50: −log10 of the molar value.

Assays:
Mus musculus [1] = assay: Cardiotoxicity in Kunming mouse assessed as change in heart rate at 20 mg/kg, ip measured after 30 mins by electrocardiogram (reference value: -43.78 +/- 22.71); assay type: toxicity, organism-based; details: in vivo, 0.5 h
Mus musculus [2] = assay: Cardiotoxicity in Kunming mouse assessed as change in heart rate at 20 mg/kg, ip measured after 9 mins by electrocardiogram (reference value: -31.96 +/- 17.01); assay type: toxicity, organism-based; details: in vivo, 0.15 h
Mus musculus [3] = assay: Cardiotoxicity in Kunming mouse assessed as change in heart rate at 20 mg/kg, ip measured after 33 mins by electrocardiogram (reference value: -39.12 +/- 24.73); assay type: toxicity, organism-based; details: in vivo, 0.55 h
Mus musculus [4] = assay: Cardiotoxicity in Kunming mouse assessed as change in heart rate at 20 mg/kg, ip measured after 18 mins by electrocardiogram (reference value: -37.61 +/- 15); assay type: toxicity, organism-based; details: in vivo, 0.3 h
Mus musculus [5] = assay: Cardiotoxicity in Kunming mouse assessed as change in heart rate at 20 mg/kg, ip measured after 29 mins by electrocardiogram (reference value: -47.2 +/- 24.77); assay type: toxicity, organism-based; details: in vivo
Mus musculus [6] = assay: Cardiotoxicity in Kunming mouse assessed as change in heart rate at 20 mg/kg, ip measured after 1 mins by electrocardiogram (reference value: -4.04 +/- 7.52); assay type: toxicity, organism-based; details: in vivo
Mus musculus [7] = assay: Cardiotoxicity in Kunming mouse assessed as change in heart rate at 20 mg/kg, ip measured after 14 mins by electrocardiogram (reference value: -38.12 +/- 19.53); assay type: toxicity, organism-based; details: in vivo
Mus musculus [8] = assay: Cardiotoxicity in Kunming mouse assessed as change in heart rate at 20 mg/kg, ip measured after 31 mins by electrocardiogram (reference value: -42.8 +/- 29.79); assay type: toxicity, organism-based; details: in vivo
Cholinesterase [9] = target: T1, Cholinesterase (Homo sapiens, UniProt P06276); assay: Inhibition of human plasma BuChE using S-butyrylthiocholine iodide as substrate preincubated for 60 mins followed by substrate addition measured after 5 mins by Ellman's method
T1 sequence (P06276 whole entry): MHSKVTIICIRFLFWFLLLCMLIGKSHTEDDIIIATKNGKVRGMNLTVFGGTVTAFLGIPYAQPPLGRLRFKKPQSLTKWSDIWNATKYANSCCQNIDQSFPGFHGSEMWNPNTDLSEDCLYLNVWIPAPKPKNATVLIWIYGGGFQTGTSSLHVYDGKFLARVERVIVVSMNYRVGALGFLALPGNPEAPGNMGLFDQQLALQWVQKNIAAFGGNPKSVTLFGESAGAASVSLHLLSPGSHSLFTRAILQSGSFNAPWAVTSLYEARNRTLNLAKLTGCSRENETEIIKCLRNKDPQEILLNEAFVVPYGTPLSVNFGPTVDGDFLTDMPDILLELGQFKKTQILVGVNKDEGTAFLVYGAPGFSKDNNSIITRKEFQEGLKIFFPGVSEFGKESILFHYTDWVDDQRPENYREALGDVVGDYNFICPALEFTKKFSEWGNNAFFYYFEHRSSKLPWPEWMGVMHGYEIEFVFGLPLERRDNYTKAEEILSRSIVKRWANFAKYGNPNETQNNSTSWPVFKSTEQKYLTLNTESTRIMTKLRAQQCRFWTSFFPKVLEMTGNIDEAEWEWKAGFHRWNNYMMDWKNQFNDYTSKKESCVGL
Procedure, shortened: (§1)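 Source was plasma from heparinised blood of one healthy donor, centrifuged at 1000 × g for 20 min at 25°C, stored at -80°C and diluted 150X. Ellman assay at pH 8 and 37°C with 60 min preincubation and seven inhibitor concentrations in water, 5×10^-8 to 5×10^-10 M. Triplicates.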

Mus musculus [10] = assay: Cardiotoxicity in Kunming mouse assessed as change in heart rate at 20 mg/kg, ip measured after 8 mins by electrocardiogram (reference value: -27.98 +/- 16.02); assay type: toxicity, organism-based; details: in vivo
Mus musculus [11] = assay: Cardiotoxicity in Kunming mouse assessed as change in heart rate at 20 mg/kg, ip measured after 17 mins by electrocardiogram (reference value: -38.32 +/- 10.76); assay type: toxicity, organism-based; details: in vivo
Acetylcholinesterase [12] = target: Acetylcholinesterase (Electrophorus electricus, UniProt O42275); assay: Inhibition of electric eel AChE using S-acetylthiocholine iodide as substrate preincubated for 60 mins followed by substrate addition measured after 5 mins by Ellman's method
Chain of Acetylcholinesterase (Electrophorus electricus, UniProt O42275) (O42275 whole entry): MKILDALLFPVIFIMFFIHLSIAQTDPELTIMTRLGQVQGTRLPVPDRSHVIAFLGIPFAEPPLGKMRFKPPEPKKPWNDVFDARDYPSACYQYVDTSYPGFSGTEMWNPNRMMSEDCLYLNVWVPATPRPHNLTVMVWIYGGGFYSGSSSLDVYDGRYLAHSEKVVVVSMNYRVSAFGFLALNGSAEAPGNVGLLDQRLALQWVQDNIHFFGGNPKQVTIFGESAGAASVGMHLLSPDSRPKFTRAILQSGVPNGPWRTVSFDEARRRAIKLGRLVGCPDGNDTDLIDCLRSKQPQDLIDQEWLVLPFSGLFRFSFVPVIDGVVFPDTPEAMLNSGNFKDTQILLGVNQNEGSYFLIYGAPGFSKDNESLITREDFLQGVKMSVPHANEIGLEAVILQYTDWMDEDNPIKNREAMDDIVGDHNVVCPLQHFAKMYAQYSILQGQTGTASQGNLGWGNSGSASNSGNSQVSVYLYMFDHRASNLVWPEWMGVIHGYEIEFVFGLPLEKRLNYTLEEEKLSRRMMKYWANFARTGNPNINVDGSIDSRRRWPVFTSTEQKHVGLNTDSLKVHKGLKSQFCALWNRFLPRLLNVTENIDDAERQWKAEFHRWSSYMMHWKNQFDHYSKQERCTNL

Mus musculus [13] = assay: Cardiotoxicity in Kunming mouse assessed as change in heart rate at 20 mg/kg, ip measured after 27 mins by electrocardiogram (reference value: -44.4 +/- 23.19); assay type: toxicity, organism-based; details: in vivo, 0.45 h
Acetylcholinesterase [14] = target: Acetylcholinesterase (Homo sapiens, UniProt P22303); assay: Inhibition of human blood AChE using acetylthiocholine as substrate
Chain of Acetylcholinesterase (Homo sapiens, UniProt P22303) (P22303 whole entry): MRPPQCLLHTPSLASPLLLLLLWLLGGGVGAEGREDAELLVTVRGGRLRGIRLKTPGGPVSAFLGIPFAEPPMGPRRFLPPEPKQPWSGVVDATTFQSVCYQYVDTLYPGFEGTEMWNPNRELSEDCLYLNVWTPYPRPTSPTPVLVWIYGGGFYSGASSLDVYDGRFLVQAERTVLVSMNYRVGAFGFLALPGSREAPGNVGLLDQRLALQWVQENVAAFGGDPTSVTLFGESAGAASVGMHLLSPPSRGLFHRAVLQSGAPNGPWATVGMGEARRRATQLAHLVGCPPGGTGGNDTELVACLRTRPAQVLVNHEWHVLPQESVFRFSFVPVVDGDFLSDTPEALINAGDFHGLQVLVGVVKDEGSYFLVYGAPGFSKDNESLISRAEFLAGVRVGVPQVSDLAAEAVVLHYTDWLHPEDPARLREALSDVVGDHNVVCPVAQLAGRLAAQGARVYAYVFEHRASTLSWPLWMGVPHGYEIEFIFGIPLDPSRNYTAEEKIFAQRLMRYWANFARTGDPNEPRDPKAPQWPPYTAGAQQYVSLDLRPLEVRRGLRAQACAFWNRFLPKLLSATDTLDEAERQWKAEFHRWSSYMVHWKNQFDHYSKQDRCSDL

Cholinesterase [15] = target: T1, Cholinesterase; assay: Inhibition of human blood BuChE using butyrylthiocholine as substrate; procedure, shortened: as §1

Compound `CCN(C)C(=O)Oc1cc(OC(=O)N(C)CC)cc(C(O)CNC(C)(C)CC)c1.Cl` (stereo unspecified) has an Activity (Mus musculus [1]) of -1.5 bpm, an Activity (Mus musculus [2]) of -5.8 bpm and an Activity (Mus musculus [3]) of -2.93 bpm. The Activity (Mus musculus [4]) was 5.47 bpm, the Activity (Mus musculus [5]) was -5.1 bpm and the Activity (Mus musculus [6]) was -0.1 bpm. The Activity (Mus musculus [7]) was -4.15 bpm, the Activity (Mus musculus [8]) was 1.28 bpm and the pIC50 (Cholinesterase [9]) was 8.15. For the same compound, the Activity (Mus musculus [10]) was -4.23 bpm, the Activity (Mus musculus [11]) was 4.98 bpm and the pIC50 (Acetylcholinesterase [12]) was under 4.00. For the same compound, the Activity (Mus musculus [13]) was -4.43 bpm.
`CN(C)C(=O)Oc1cc(OC(=O)N(C)C)cc(C(O)CNC(C)(C)C)c1` (stereo unspecified) [BAMBUTEROL] showed an Activity (Mus musculus [1]) of -20.41 bpm, an Activity (Mus musculus [2]) of 0.55 bpm and an Activity (Mus musculus [3]) of 4.05 bpm. The Activity (Mus musculus [4]) was 32.35 bpm, the Activity (Mus musculus [5]) was -23.87 bpm and the Activity (Mus musculus [6]) was -2.81 bpm. It also gave a pIC50 (Acetylcholinesterase [14]) of 4.52, an Activity (Mus musculus [7]) of 39.93 bpm and an Activity (Mus musculus [8]) of -13.49 bpm. It also gave a pIC50 (Cholinesterase [15]) of 8.52, a pIC50 (Cholinesterase [9]) of 8.37 and an Activity (Mus musculus [10]) of 9.76 bpm. For the same compound, the Activity (Mus musculus [11]) was 45.59 bpm, the pIC50 (Acetylcholinesterase [12]) was under 4.00 and the Activity (Mus musculus [13]) was -1.54 bpm.
`CCC(C)(C)NCC(O)c1cc(OC(=O)N(C)C)cc(OC(=O)N(C)C)c1.Cl` (stereo unspecified) showed an Activity (Mus musculus [1]) of -36.5 bpm, an Activity (Mus musculus [2]) of -34.87 bpm and an Activity (Mus musculus [3]) of -39.88 bpm. It also gave an Activity (Mus musculus [4]) of -38.45 bpm, an Activity (Mus musculus [5]) of -37.74 bpm and an Activity (Mus musculus [6]) of -18.58 bpm. The Activity (Mus musculus [7]) was -51.28 bpm, the Activity (Mus musculus [8]) was -37.65 bpm and the pIC50 (Cholinesterase [9]) was 8.14. The Activity (Mus musculus [10]) was -32.94 bpm, the Activity (Mus musculus [11]) was -40.25 bpm and the pIC50 (Acetylcholinesterase [12]) was under 4.00. For the same compound, the Activity (Mus musculus [13]) was -32.47 bpm.
